Peptide text beside a SMILES is read from it.
Legend:
[1] = Pharmacokinetic parameter :volume apparent of distribution was reported; type: ADME, organism-based; conditions: in vivo
[2] = Pharmacokinetic parameter :drug bound to plasma was reported; type: ADME, cell-free
[3] = Pharmacokinetic parameter :half life in humans was reported; type: ADME, organism-based; conditions: human, in vivo; read-out: T1/2 beta (converted)
[4] = compound were evaluated for rate constant of transfer (log K1) at pH 7.4; type: ADME
Outline: (§1)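 Transfer rate constants were measured in a triphasic water/octanol/water system (Kochi's flask). Compound in 40 mL of 0.06 mol L-1 phosphate buffer sat in compartment A, and 40 mL of the same buffer at the same pH sat in compartment B. 80 mL octanol was layered over both compartments.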

[5] = (§2) Partition coefficient (logD3.0); type: physicochemical; conditions: octanol/water, pH 3
[6] = compound was evaluated for reverse occurs for the rate constant(log K-1) at pH 7.4; type: ADME; conditions: buffer; outline: as §1
[7] = compound was evaluated for rate constant of transfer (log K1) at pH 7.4; type: ADME; outline: as §1
[8] = compound was evaluated for reverse occurs for the rate constant(log K-1) at pH 1.0; type: ADME; conditions: buffer; outline: as §1
[9] = Partition coefficient (logD1.0); type: physicochemical; conditions: octanol/water, pH 1
Outline: (§3)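 log D measured in n-octanol/aqueous phosphate buffer (0.02 mol L-1) by centrifugal partition chromatography in a multilayer coil separator–extractor at room temperature. UV detection was at the pH-dependent λmax. log D was computed from solute and solvent-front retention times, flow rate and column capacity. t0 came from K2Cr2O7 (pH > 4.5), CoCl2 (acidic pH) or biphenyl.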

[10] = compound was evaluated for rate constant of transfer (log K1) at pH 1.0; type: ADME; outline: as §1
[11] = compound was evaluated for reverse occurs for the rate constant(log K-1) at pH 3.0; type: ADME; conditions: buffer; outline: as §1
[12] = compound was evaluated for rate constant of transfer (log K1) at pH 3.0; type: ADME; outline: as §1
[13] = compound was evaluated for saturable association constant (nKa) of isolated serum protein VLDL
[14] = compound was evaluated for saturable association constant (nKa) of isolated serum protein LDL
[15] = Lipophilicity parameter log Pdod N; type: physicochemical; conditions: dodecane/water
[16] = Lipophilicity parameter log Poct N; conditions: octanol/water
[17] = (§4) Partition coefficient (logD7.4); type: physicochemical; conditions: octanol/water, pH 7.4
[18] = Partition coefficient between dodecane and water (logDdod7.4); type: physicochemical; conditions: pH 7.4
[19] = as §4; type: physicochemical; conditions: octanol/water, pH 7.4; outline: as §3; remark: listed apart in the source
[20] = compound was evaluated for rate constant of transfer (log K1) at pH 8.8; type: ADME; outline: as §1
[21] = compound was evaluated for reverse occurs for the rate constant(log K-1) at pH 4.6; type: ADME; conditions: buffer; outline: as §1
[22] = compound was evaluated for rate constant of transfer (log K1) at pH 4.6; type: ADME; outline: as §1
[23] = compound was evaluated for reverse occurs for the rate constant(log K-1) at pH 8.8; type: ADME; conditions: buffer; outline: as §1
[24] = Partition coefficient (logD4.6); type: physicochemical; conditions: octanol/water, pH 4.6; outline: as §3
[25] = Partition coefficient (logD6.8); conditions: octanol/water, pH 6.8
[26] = Partition coefficient (logD9.4); conditions: octanol/water, pH 9.4
[27] = as §2; conditions: octanol/water, pH 3
[28] = Partition coefficient (logD1.5); conditions: octanol/water, pH 1.5

| SMILES | Vd [1] [L/kg] | B [2] [%] | logD ([5]; read-out: logD) | Log K-1 [6] | Log K1 [7] | other results |
| --- | --- | --- | --- | --- | --- | --- |
| CN(C)CCC(c1ccc(Cl)cc1)c1ccccn1 (stereo unspecified) [CHLORPHENIRAMINE] | 5.9 | 72 | – | – | – | – |
| CN1CCCC(n2nc(Cc3ccc(Cl)cc3)c3ccccc3c2=O)CC1 (stereo unspecified) [AZELASTINE] | 14.5 | – | – | – | – | half-life [3]: 25 h |
| N[C@@H](Cc1ccccc1)C(=O)N[C@@H](Cc1ccccc1)C(=O)O (H-Phe-Phe-OH) | – | – | -1.02 | -1.57 | – | Log K1 [4]: -2.29 |
| N[C@@H](Cc1c[nH]c2ccccc12)C(=O)N[C@@H](Cc1ccccc1)C(=O)O (H-Trp-Phe-OH) | – | – | -0.52 | -1.74 | -1.94 | – |
| CC(C)C[C@H](N)C(=O)N[C@@H](Cc1ccccc1)C(=O)O (H-Leu-Phe-OH) | – | – | – | -1.77 | -2.55 | – |
| CCOC(=O)N1CCC(=C2c3ccc(Cl)cc3CCc3cccnc32)CC1 [LORATADINE] | – | 97 | – | – | – | – |
| CC(C)(C)c1ccc(C(O)CCCN2CCC(C(O)(c3ccccc3)c3ccccc3)CC2)cc1 (stereo unspecified) [TERFENADINE] | 2.9 | 98 | – | – | – | half-life [3]: 23 h |
| CN(C(=O)C1=C(O)c2ccccc2S(=O)(=O)N1C)c1ccccn1 | – | – | 0.14 | -1.73 | -1.22 | Log K-1 [8]: -1.69; logD [9]: -0.12; Log K1 [10]: -1.51; logD [5]: 0.14; Log K-1 [11]: -1.63; Log K1 [12]: -1.19 |
| Oc1ccccc1 [PHENOL] | – | – | 1.54 | -2.5 | -0.68 | – |
| COC1=C(C(=O)Nc2ccccn2)N(C)S(=O)(=O)c2ccccc21 | – | – | 0.07 | – | – | Log K-1 [8]: -1.69; Log K1 [10]: -1.32 |
| CC(C)(C(=O)O)c1ccc(C(=O)CCCN2CCC(OC(c3ccccc3)c3ccccc3)CC2)cc1 [CAREBASTINE] | 2.4 | 98 | – | – | – | half-life [3]: 16 h |
| COc1ccc(CCN2CCC(Nc3nc4ccccc4n3Cc3ccc(F)cc3)CC2)cc1 [ASTEMIZOLE] | 48 | 96 | – | – | – | half-life [3]: 26 h |
| O=C(O)COCCN1CCN(C(c2ccccc2)c2ccc(Cl)cc2)CC1 (stereo unspecified) [CETIRIZINE] | – | – | – | – | – | nKa [13]: 289 M/M; nKa [14]: 2.21 M/M |
| CN(C)CCC(c1ccc(Br)cc1)c1ccccn1 (stereo unspecified) [BROMPHENIRAMINE] | 10 | 72 | – | – | – | half-life [3]: 24.9 h |
| Cc1ccc(/C(=C\CN2CCCC2)c2ccccn2)cc1 [TRIPROLIDINE] | 8.7 | 90 | – | – | – | half-life [3]: 30 h |
| OCCOCCN1CCN(C(c2ccccc2)c2ccc(Cl)cc2)CC1 (stereo unspecified) [HYDROXYZINE] | 30.5 | – | – | – | – | Log Pdod N [15]: 1.25; logP [16]: 3.5; logD [17]: 3.1; half-life [3]: 20 h; logD [18]: 0.9 |
| CN(C)CCOC(c1ccccc1)c1ccccc1 [DIPHENHYDRAMINE] | – | 98 | – | – | – | – |
| N[C@@H](Cc1c[nH]c2ccccc12)C(=O)N[C@@H](Cc1ccc(O)cc1)C(=O)O (H-Trp-Tyr-OH) | – | – | -1.38 | -1.72 | -2.73 | – |
| CN1C(C(=O)Nc2ccccn2)=C(O)c2ccccc2S1(=O)=O [PIROXICAM] | – | – | 1.43 | -1.75 | -1.53 | logD [19]: -0.08; Log K-1 [8]: -1.93; logD [9]: 0.63; Log K1 [10]: -1; Log K-1 [11]: -2.42; Log K1 [12]: -0.69 |
| CNCc1ccccc1 [N-BENZYLMETHYLAMINE] | – | – | 0.86 | -1.94 | -0.78 | – |
| CC(CCc1ccccc1)NCC(O)c1ccc(O)c(C(N)=O)c1 (stereo unspecified) [LABETALOL] | – | – | 1.03 | – | – | Log K1 [20]: -0.89; Log K-1 [21]: -1.58; Log K1 [22]: -2.07; Log K-1 [23]: -2.22; logD [24]: -0.8 |
| CC(C)(C(=O)O)c1ccc(C(O)CCCN2CCC(C(O)(c3ccccc3)c3ccccc3)CC2)cc1 (stereo unspecified) [FEXOFENADINE] | – | 65 | – | – | – | – |
| c1ccncc1 [PYRIDINE] | – | – | – | -1.7 | -0.83 | – |
| Cc1ccc(/C(=C\CN2CCCC2)c2cccc(/C=C/C(=O)O)n2)cc1 [ACRIVASTINE] | – | – | 0.86 | – | – | logD [25]: -0.03; logD [26]: 0.24; logD [27]: -0.48; logD [28]: -0.93 |

Reference: ChEMBL document CHEMBL1131523 (J Med Chem, 1998)
